{
  "source": "ChEMBL document CHEMBL1150161",
  "about": "“New taxane diterpenoids from the leaves and twigs of Taxus sumatrana” (J Nat Prod, 2002)",
  "key": {"KB": {"tested_on": "KB", "experiment": "Cytotoxicity against human KB cells after 72 hrs by methylene blue assay", "type": "functional, cell-based", "summary_of_the_method": "(§1)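 Cells kept in RPMI-1640 at 37 °C under 5% CO2, seeded at 2880 cells/well and left 3 h before sample or standard drug was added. Samples prepared at 1, 10, 40 and 100 µg/mL (stock, not final). Incubated 37 °C for 3 days. Cells then fixed in 10% formaldehyde/0.9% saline, stained with methylene blue in borate buffer, and eluted with EtOH–0.1 M HCl (1:1). Read at A650. IC50 is the concentration giving 50% absorbance reduction versus untreated cells.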"}, "[1]": {"experiment": "Cytotoxicity against human HEPA 59T/VGH cells after 72 hrs by methylene blue assay", "type": "functional, cell-based", "summary_of_the_method": "as §1"}},
  "data": [
    {"smiles": "CC(=O)O[C@H]1C[C@]2(C(C)(C)O)C(=C1C)[C@@H](OC(C)=O)[C@H](OC(C)=O)[C@@]1(C)[C@@H](OC(C)=O)C[C@H]3OC[C@@]3(OC(C)=O)[C@H]1[C@@H]2OC(C)=O", "values": [
      {"measurement": "IC50", "setting": "KB", "result": 4.92, "unit": "µg/mL"},
      {"measurement": "IC50", "setting": "[1]", "result": 6.02, "unit": "µg/mL"}
    ]},
    {"smiles": "CC(=O)O[C@H]1C[C@@]23C(=C1C)[C@@](O)(C(=O)OC2(C)C)[C@]1(C)[C@@H](OC(C)=O)C[C@H]2OC[C@@]2(OC(C)=O)[C@H]1[C@@H]3OC(=O)c1ccccc1", "values": [
      {"measurement": "IC50", "setting": "KB", "result": 8.96, "unit": "µg/mL"},
      {"measurement": "IC50", "setting": "[1]", "result": 3.09, "unit": "µg/mL"}
    ]},
    {"smiles": "CO[C@@]12[C@H](COC(N)=O)C3=C(C(=O)C(C)=C(N)C3=O)N1C[C@@H]1N[C@@H]12", "note": "[MITOMYCIN]", "values": [
      {"measurement": "IC50", "setting": "KB", "result": 0.01, "unit": "µg/mL"},
      {"measurement": "IC50", "setting": "[1]", "result": 0.01, "unit": "µg/mL"}
    ]},
    {"smiles": "CC(=O)O[C@H]1C(=O)[C@@]2(C)[C@H]([C@H](OC(=O)c3ccccc3)[C@]3(O)C[C@H](OC(=O)[C@H](O)[C@@H](NC(=O)c4ccccc4)c4ccccc4)C(C)=C1C3(C)C)[C@]1(OC(C)=O)CO[C@@H]1C[C@@H]2O", "note": "[PACLITAXEL]", "values": [
      {"measurement": "IC50", "setting": "KB", "result": 0.001, "unit": "µg/mL"},
      {"measurement": "IC50", "setting": "[1]", "result": 0.001, "unit": "µg/mL"}
    ]},
    {"smiles": "CC(=O)O[C@H]1C[C@@]23C(=C1C)[C@@](O)(C(=O)OC2(C)C)[C@@]1(C)[C@H]([C@@H]3OC(=O)c2ccccc2)[C@]2(OC(C)=O)CO[C@@H]2C[C@@H]1O", "values": [
      {"measurement": "IC50", "setting": "KB", "result": 2.91, "unit": "µg/mL"},
      {"measurement": "IC50", "setting": "[1]", "result": 13.9, "unit": "µg/mL"}
    ]},
    {"smiles": "CC(=O)O[C@H]1C2[C@@](C)([C@@H](O)C[C@H]3OC[C@@]23OC(C)=O)[C@@H](O)[C@H](O)C2=C(C)[C@@H](O)C[C@]21C(C)(C)O", "note": "(some centres not stated) [TAXUMAIROL Q]", "values": [
      {"measurement": "IC50", "setting": "KB", "result": 16.2, "unit": "µg/mL"},
      {"measurement": "IC50", "setting": "[1]", "result": 14.5, "unit": "µg/mL"}
    ]},
    {"smiles": "CC(=O)O[C@@]12CO[C@@H]1C[C@H](OC(=O)c1ccccc1)[C@]1(C)[C@@H]2[C@H](OC(=O)c2ccccc2)[C@]23C[C@H](OC(=O)c4ccccc4)C(C)=C2[C@@]1(O)C(=O)OC3(C)C", "values": [
      {"measurement": "IC50", "setting": "KB", "result": 15.4, "unit": "µg/mL"},
      {"measurement": "IC50", "setting": "[1]", "result": 4.83, "unit": "µg/mL"}
    ]},
    {"smiles": "CC(=O)O[C@H]1C[C@H]2OC[C@@]2(OC(C)=O)[C@H]2[C@H](OC(C)=O)[C@]3(C(C)(C)O)C[C@H](OC(=O)c4ccccc4)C(C)=C3[C@@H](OC(=O)c3ccccc3)[C@H](OC(C)=O)[C@]12C", "values": [
      {"measurement": "IC50", "setting": "KB", "result": 9.69, "unit": "µg/mL"},
      {"measurement": "IC50", "setting": "[1]", "result": "> 20", "unit": "µg/mL"}
    ]},
    {"smiles": "C=C1[C@@H](O)C[C@H](OC(C)=O)[C@]2(C)[C@@H](OC(C)=O)[C@H](OC(C)=O)C3=C(C)C(=O)C[C@@H]([C@@H](OC(C)=O)[C@H]12)C3(C)C", "note": "[TAXUSPINE F]", "values": [
      {"measurement": "IC50", "setting": "KB", "result": 16.9, "unit": "µg/mL"},
      {"measurement": "IC50", "setting": "[1]", "result": 3.31, "unit": "µg/mL"}
    ]},
    {"smiles": "CC(=O)O[C@@]12CO[C@@H]1C[C@H](O)[C@]1(C)[C@@H]2[C@H](OC(=O)c2ccccc2)[C@]23C[C@H](O)C(C)=C2[C@@]1(O)C(=O)OC3(C)C", "note": "[WALLIFOLIOL]", "values": [
      {"measurement": "IC50", "setting": "KB", "result": 0.56, "unit": "µg/mL"},
      {"measurement": "IC50", "setting": "[1]", "result": 0.1, "unit": "µg/mL"}
    ]},
    {"smiles": "CC(=O)O[C@H]1C[C@@]2(O)[C@H]3OC[C@]4(O)[C@@H](OC(C)=O)C[C@H](OC(=O)c5ccccc5)[C@](C)([C@H]34)[C@@H](OC(=O)c3ccccc3)[C@H](OC(C)=O)C(=C1C)C2(C)C", "values": [
      {"measurement": "IC50", "setting": "KB", "result": 12.8, "unit": "µg/mL"},
      {"measurement": "IC50", "setting": "[1]", "result": 7.02, "unit": "µg/mL"}
    ]}
  ]
}
